Test results as given in ChEMBL document CHEMBL5647697, “Akt inhibition synergizes with polycomb repressive complex 2 inhibition in the treatment of multiple myeloma” (2019).
Active and inactive are the calls of the source. The rule behind the calls is not given here.

Tests used:
NCI-H929 [1] = assay: Synergistic activity against human NCI-H929 cells assessed as combination index […] compound addition at 0.125 uM incubated for 48 hrs by MTT assay; assay type: functional
Outline: (§1)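 Cells were exposed to the EZH2/EZH1 inhibitor (UNC1999 or GSK126) for 72 h in total, with the Akt inhibitor added for the last 48 h. Viability was read by MTS assay relative to untreated control cells, in triplicate. The combination index for each dose pair came from isobologram analysis.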

OPM-2/BTZ [2] = assay: Synergistic activity against human OPM-2/BTZ cells assessed as combination index preincubated in presence of 1.25 uM GSK126 for 72 hrs followed by compound addition at 2 uM incubated for 48 hrs by MTT assay; assay type: functional
NCI-H929 [3] = assay: Upregulation of FOXO4 […] expression in human NCI-H929 cells assessed as enhanced nuclear accumulation at 1 micromol/L after 24 hrs by immunofluorescence staining; assay type: functional, cell-based; conditions: dose 1.0 µmol/L
OPM-2 [4] = assay: Synergistic activity against human OPM-2 cells assessed as combination index preincubated in presence of 1.25 uM GSK126 for 72 hrs followed by compound addition at 5 uM incubated for 48 hrs by MTT assay; assay type: functional
NCI-H929 [5] = assay: Synergistic activity against human NCI-H929 cells assessed as combination index […] at 0.25 uM incubated for 48 hrs by […]; assay type: functional; outline: as §1
OPM-2/BTZ [6] = assay: Upregulation of EZH1 protein expression in human OPM-2/BTZ cells at 0.03 to 3 micromol/L after 48 hrs by Western blot analysis; assay type: functional, cell-based; conditions: dose 0.03-3 µmol/L
MM1.S [7] = assay: Synergistic activity against human MM.1S cells assessed as combination index […] at 0.125 uM incubated for 48 hrs MTT assay; assay type: functional; outline: as §1
OPM-2/BTZ [8] = assay: Downregulation of CDK1 protein expression in human OPM-2/BTZ cells incubated at 0.3 to 3 micromol/L for 48 hrs by Western blot analysis; assay type: functional, cell-based; conditions: dose 0.3-3 µmol/L
NCI-H929 [9] = assay: (§2) Synergistic activity against human NCI-H929 cells assessed as combination index […] at 0.5 uM incubated for 48 hrs by […]; assay type: functional; outline: as §1
OPM-2/BTZ [10] = assay: Synergistic activity against human OPM-2/BTZ cells assessed as combination index preincubated in presence of 5 uM GSK126 for 72 hrs followed by compound addition at 2 uM incubated for 48 hrs by MTT assay; assay type: functional
NCI-H929 [11] = assay: Upregulation of BIM mRNA expression in human NCI-H929 cells at 1 micromol/L after 24 hrs by qRT-PCR analysis; assay type: functional, cell-based; conditions: dose 1.0 µmol/L
Outline: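 Cells were exposed to 1 μmol/L TAS-117 for 24 h. mRNA of FOXO3, FOXO4, BIM and CDKN1B was measured by qRT-PCR in H929 cells. Fold change is relative to the untreated control after normalization to GAPDH. Data are SD of triplicates.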

MM1.S [12] = assay: Synergistic activity against human MM.1S cells assessed as combination index […] in presence of 2.5 uM UNC1999 […] […] compound addition at 0.125 uM incubated for 48 hrs by MTT assay; assay type: functional; outline: as §1
MM1.S [13] = assay: Upregulation of EZH1 protein expression in human MM1.S cells at 0.03 to 3 micromol/L after 48 hrs by Western blot analysis; assay type: functional, cell-based; conditions: dose 0.03-3 µmol/L
Outline: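 MM.1S and H929 cells were treated with graded TAS-117 for 48 h. EZH1 was detected by immunoblot and quantified relative to the GAPDH loading control.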

NCI-H929 [14] = assay: Downregulation of E2F1 protein expression in human NCI-H929 cells incubated at 0.3 to 3 micromol/L for 48 hrs by Western blot analysis; conditions: dose 0.3-3 µmol/L
NCI-H929 [15] = assay: Downregulation of EZH2 mRNA expression in human NCI-H929 cells at 0.3 to 3 micromol/L after 24 hrs by qRT-PCR analysis; assay type: functional, cell-based; conditions: dose 0.3-3 µmol/L
Outline: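 MM.1S and H929 cells given TAS-117 at the indicated doses for 24 h. mRNA measured by RT-qPCR, fold change after normalization to GAPDH; SD of triplicates; significance versus untreated control.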

NCI-H929 [16] = assay: as §2; assay type: functional; outline: as §1; remark: listed apart in the source
MM1.S [17] = assay: Induction of apoptosis in human MM1.S cells assessed as live cells at 2 micromol/L incubated for 12 hrs by annexin V/PI staining based flow cytometry (reference value: 88.2%); assay type: functional; conditions: dose 2 µmol/L, at 2 µM
MM1.S [18] = assay: Synergistic activity against human MM.1S cells assessed as combination index […] in presence of 2.5 uM UNC1999 […] at 0.5 uM incubated for 48 hrs by […]; assay type: functional; outline: as §1
NCI-H929 [19] = assay: Synergistic activity against human NCI-H929 cells assessed as combination index […] compound addition at 0.25 uM incubated for 48 hrs by […]; assay type: functional; outline: as §1
OPM-2 [20] = assay: Synergistic activity against human OPM-2 cells assessed as combination index preincubated in presence of 1.25 uM UNC1999 for 72 hrs followed by compound addition at 5 uM incubated for 48 hrs by MTT assay; assay type: functional
MM1.S [21] = assay: Synergistic activity against human MM.1S cells assessed as combination index […] in presence of 5 uM UNC1999 for 72 hrs […] at 0.25 uM incubated for 48 hrs by MTT assay; assay type: functional; outline: as §1
NCI-H929 [22] = assay: Induction of apoptosis in human NCI-H929 cells assessed as necrotic cells preincubated in presence of 5 micromol/L UNC1999 for 48 hrs followed by compound addition at 2 micromol/L incubated for 12 hrs by annexin V/PI staining based flow cytometry (reference value: 2.61%); assay type: functional; conditions: dose 2 µmol/L, at 2 µM
OPM-2/BTZ [23] = assay: Synergistic activity against human OPM-2/BTZ cells assessed as combination index preincubated in presence of 2.5 uM GSK126 for 72 hrs followed by compound addition at 0.5 uM incubated for 48 hrs by MTT assay; assay type: functional
NCI-H929 [24] = assay: Synergistic activity against human NCI-H929 cells assessed as combination index […] in presence of 5 uM GSK126 […] compound addition at 0.5 uM incubated for 48 hrs by […]; assay type: functional; outline: as §1
MM1.S [25] = assay: Synergistic activity against human MM.1S cells assessed as combination index […] at 0.5 uM incubated for 48 hrs by […]; assay type: functional; outline: as §1
MM1.S [26] = assay: Induction of apoptosis in human MM1.S cells assessed as necrotic cells at 2 micromol/L incubated for 12 hrs by annexin V/PI staining based flow cytometry (reference value: 0.17%); assay type: functional; conditions: dose 2 µmol/L, at 2 µM
[27] = target: Serine/threonine-protein kinase AKT (Homo sapiens) (UniProt P31751+Q9Y243+P31749); assay: Inhibition of Akt phosphorylation in human OPM-2/BTZ cells after 48 hrs at 0.3 to 2 micromol/L for 48 hrs by Western blot analysis; assay type: cell-based; conditions: dose 0.3-2 µmol/L
Sequence of Serine/threonine-protein kinase AKT (Homo sapiens) (P31749 whole entry, looked up): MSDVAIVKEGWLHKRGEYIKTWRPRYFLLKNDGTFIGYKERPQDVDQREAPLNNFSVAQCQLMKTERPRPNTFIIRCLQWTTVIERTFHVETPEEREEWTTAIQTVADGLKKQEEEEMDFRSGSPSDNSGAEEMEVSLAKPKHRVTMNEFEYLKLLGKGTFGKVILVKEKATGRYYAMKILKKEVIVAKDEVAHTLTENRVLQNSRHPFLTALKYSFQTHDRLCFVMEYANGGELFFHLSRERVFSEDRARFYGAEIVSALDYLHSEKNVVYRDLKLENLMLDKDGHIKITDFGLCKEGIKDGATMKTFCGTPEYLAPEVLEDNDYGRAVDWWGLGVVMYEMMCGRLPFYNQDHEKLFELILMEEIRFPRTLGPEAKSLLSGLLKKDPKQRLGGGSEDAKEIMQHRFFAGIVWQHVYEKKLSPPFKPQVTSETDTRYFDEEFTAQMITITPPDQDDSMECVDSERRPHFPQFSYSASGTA
Sequence of Serine/threonine-protein kinase AKT (Homo sapiens) (P31751 whole entry, looked up): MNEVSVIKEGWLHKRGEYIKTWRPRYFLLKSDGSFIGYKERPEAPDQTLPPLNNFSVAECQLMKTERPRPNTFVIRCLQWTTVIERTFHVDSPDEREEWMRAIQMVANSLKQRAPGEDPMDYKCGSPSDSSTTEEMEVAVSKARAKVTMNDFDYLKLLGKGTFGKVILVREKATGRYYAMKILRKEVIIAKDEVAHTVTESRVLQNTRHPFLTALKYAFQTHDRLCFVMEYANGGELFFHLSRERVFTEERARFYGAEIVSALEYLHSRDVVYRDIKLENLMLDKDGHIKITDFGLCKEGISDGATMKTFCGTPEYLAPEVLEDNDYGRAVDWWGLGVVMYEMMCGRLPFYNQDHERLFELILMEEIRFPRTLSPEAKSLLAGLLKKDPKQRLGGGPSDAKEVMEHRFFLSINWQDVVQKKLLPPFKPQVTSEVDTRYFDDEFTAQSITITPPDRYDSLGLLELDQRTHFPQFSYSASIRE
Sequence of Serine/threonine-protein kinase AKT (Homo sapiens) (Q9Y243 whole entry, looked up): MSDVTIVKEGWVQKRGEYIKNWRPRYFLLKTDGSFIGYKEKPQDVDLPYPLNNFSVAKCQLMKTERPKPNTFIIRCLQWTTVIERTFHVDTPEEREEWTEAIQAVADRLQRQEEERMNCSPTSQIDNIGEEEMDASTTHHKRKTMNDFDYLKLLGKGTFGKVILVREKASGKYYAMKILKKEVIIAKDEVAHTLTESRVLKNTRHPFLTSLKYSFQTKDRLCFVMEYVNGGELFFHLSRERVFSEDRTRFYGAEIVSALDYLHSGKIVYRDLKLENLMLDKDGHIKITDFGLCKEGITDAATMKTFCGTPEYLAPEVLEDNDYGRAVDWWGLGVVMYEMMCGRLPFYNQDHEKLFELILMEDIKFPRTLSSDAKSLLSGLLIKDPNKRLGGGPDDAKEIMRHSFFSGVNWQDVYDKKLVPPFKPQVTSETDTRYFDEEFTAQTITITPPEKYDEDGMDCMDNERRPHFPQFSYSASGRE

NCI-H929 [28] = assay: Induction of apoptosis in human NCI-H929 cells assessed as necrotic cells at 5 micromol/L incubated for 48 hrs by annexin V/PI staining based flow cytometry (reference value: 2.61%); assay type: functional; conditions: dose 5 µmol/L, at 5 µM
MM1.S [29] = assay: Downregulation of EZH2 protein expression in human MM1.S cells at 0.3 to 5 micromol/L for 6 to 48 hrs by Western blot analysis; assay type: functional, cell-based; conditions: dose 0.3-5 µmol/L, time 6-48 hrs
Outline: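 MM.1S and H929 cells exposed to TAS-117 at the indicated doses for 48 h, or to 5 μmol/L for the indicated times. Immunoblot with GAPDH, Akt and H3 as loading controls; EZH2 quantified relative to GAPDH.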

Which results are given for `C[C@]1(O)C[C@@](N)(c2ccc(-c3nc4n(c3-c3ccccc3)COc3ccncc3-4)cc2)C1` [PIFUSERTIB]?
CI (NCI-H929 [1]): 0.858; CI (OPM-2/BTZ [2]): 0.203; Activity (NCI-H929 [3]): Active; CI (OPM-2 [4]): 11.425; CI (NCI-H929 [5]): 0.712; Activity (OPM-2/BTZ [6]): Active; CI (MM1.S [7]): 0.253; Activity (OPM-2/BTZ [8]): Active; CI (NCI-H929 [9]): 1.046; CI (OPM-2/BTZ [10]): 0.967; Activity (NCI-H929 [11]): Active; CI (MM1.S [12]): 0.217; Activity (MM1.S [13]): Active; Activity (NCI-H929 [14]): Active; Activity (NCI-H929 [15]): Active; CI (NCI-H929 [16]): 4.395; Activity (MM1.S [17]): 85.7%; CI (MM1.S [18]): 0.277; CI (NCI-H929 [19]): 7.428; CI (OPM-2 [20]): 1.743; CI (MM1.S [21]): 0.237; Activity (NCI-H929 [22]): 2.15%; CI (OPM-2/BTZ [23]): 0.296; CI (NCI-H929 [24]): 7.883; CI (MM1.S [25]): 0.889; Activity (MM1.S [26]): 0.23%; inhibition [27]: Active; Activity (NCI-H929 [28]): 0.84%; Activity (MM1.S [29]): Active
